From PubChem BioAssay
Rows were chosen to be rich in hits. Some 1.7% of all compounds tested hit in one or more screens of this group.
STEP block – inhibitors of human striatal-enriched phosphatase STEP; recombinant STEP, OMFP fluorogenic substrate, fluorescence; inhibition, % at 20 µM; actives 0.25% (n = 360,000); AID 588621;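 active = inhibition at 20 µM, scaled per plate between control wells, above about 37%, limit read from the data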;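 note: 0% = DMSO with enzyme and substrate and 100% = substrate only without enzyme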
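medium = Bis-Tris buffer pH 6.0, 2.5 mM DTT, 0.005% Tween 20 | test system = STEP (striatal-enriched tyrosine phosphatase) enzyme, cell-free | measure = normalized % inhibition | compound dosing = 20 µM, 1% DMSO | also added = 25 µM OMFP | schedule = reaction 20 min, ambient temperature | measured by = fluorescence read at 480 nm ex / 540 nm em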
Casp6 inh – blocks human caspase-6 cleavage activity; purified caspase-6, Z-VEID-R110 cleavage fluorescence; inhibition, % at 12.5 µM; actives 0.53% (n = 350,000); P55212;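 active = mean inhibition across replicates at least about 35%, with every replicate also reaching that limit, limit read from the data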;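 note: 0% = median of neutral control wells and 100% = no fluorescence left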
LMPTP block – blocks human LMPTP phosphatase | P24666 | recombinant LMPTP-A, OMFP fluorogenic substrate, fluorescence intensity | inhibition, % at 20 µM | actives 0.22% (n = 360,000);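 active = compounds that cut the enzyme signal by at least half of the control window in the single-dose screen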;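 note: plate controls were DMSO wells with enzyme plus substrate for no effect and substrate without enzyme for full effect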
Target sequence (P24666 whole entry, looked up): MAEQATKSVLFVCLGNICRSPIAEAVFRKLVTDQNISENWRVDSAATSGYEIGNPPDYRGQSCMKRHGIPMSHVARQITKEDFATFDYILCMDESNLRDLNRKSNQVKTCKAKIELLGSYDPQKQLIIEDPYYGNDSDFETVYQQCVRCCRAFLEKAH
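material = LMPTP-A | quantity = 0.625 nM enzyme | reagent = OMFP substrate, 400 µM final | buffer or medium = Bis-Tris pH 6.0, DTT, detergent | detection = endpoint fluorescence intensity from OMFP dephosphorylation | dosing = single 20 µM dose | read-out basis = % inhibition relative to no-enzyme and uninhibited control wells | control set = no-enzyme and uninhibited controls | timing = 50 min at room temperature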
DNMT1 inh – inhibitors of human DNMT1. P26358. DNMT1 molecular beacon, Hinp1I cleavage, fluorescence. inhibition (reported as % activation of signal), % at 10 µM. actives 0.83% (n = 360,000). AID 588458; in the data active = inhibition above about 50%
Scp-1 inhibitor – blocks human Scp-1 phosphatase activity. actives 0.88% (n = 340,000). inhibition, % at 20 µM. Q9GZU7. Recombinant Scp1, phosphopeptide, malachite green phosphate absorbance;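 active = inhibition above about 50% at 20 µM, limit read from the data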;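 note: plate controls were DMSO wells with enzyme for no effect and wells lacking enzyme for full effect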
Target sequence (Q9GZU7 76-261 limits assumed): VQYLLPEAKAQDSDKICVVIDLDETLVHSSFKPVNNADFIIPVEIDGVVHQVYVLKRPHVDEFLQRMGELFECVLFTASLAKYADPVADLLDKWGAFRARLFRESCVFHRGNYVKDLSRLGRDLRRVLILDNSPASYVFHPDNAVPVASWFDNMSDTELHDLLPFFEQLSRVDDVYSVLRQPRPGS
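Assay system: SCP-1 catalytic fragment, aa 76-261 | Buffer or medium: Tris acetate buffer pH 5.5 with MgCl2 and Tween-20 | Compound: One concentration, 20 µM, with 1.0% DMSO | Also added: Phospho 17-mer peptide substrate | Signal: Absorbance at 630 nm | Incubation: 45 min enzyme reaction at room temperature | Measure: % inhibition of SCP-1 phosphate liberation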
SUMO1-SIM PPI – SUMO1-SIM interaction modulation; SUMO1 binding to a labelled peptide, TR-FRET, 1 h; P63165; inhibition, % at 20 µM; actives 0.33% (n = 360,000); in the data active = inhibition above about 37%
Target sequence (P63165 whole entry, looked up): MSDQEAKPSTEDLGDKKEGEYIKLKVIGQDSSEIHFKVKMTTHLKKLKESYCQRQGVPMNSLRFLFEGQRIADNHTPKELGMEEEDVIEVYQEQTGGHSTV
DNMT1 interf DR – shows spectral interference in the DNMT1 beacon assay. shares compounds with DNMT1 inh. molecular beacon fluorescence, spectral interference counter-screen. IC50, µM. 200 tested, under 10 active. AID 602382; call rule not given here
DNMT1 confirm – confirmation of human DNMT1 inhibitors | shares compounds with DNMT1 inh | DNMT1 molecular beacon HinP1I cleavage, fluorescence | inhibition, % at 10 µM | actives 8% (n = 2,300);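 active = average inhibition of at least 30% in the single-concentration confirmation test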
Beacon interf – counter-screen for DNMT1 inhibitors: spectral interference; shares compounds with DNMT1 inh; DNMT1 molecular beacon spectral interference counterscreen, fluorescence 485/520; activation (fluorescence interference), % at 10 µM; actives 1% (n = 2,300);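 active = activation of at least 30% at 10 µM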;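 note: DNMT1 catalytic domain with a HinP1I cleavage step and a FAM/dabcyl DNA beacon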
* hit, by the source's call; nt = not tested or not shown.

SMILES	STEP block	Casp6 inh	LMPTP block	DNMT1 inh	Scp-1 inhibitor	SUMO1-SIM PPI	DNMT1 confirm	Beacon interf	others
Cc1cccc(C2CC3(CC(C)(C)NC(=S)N3)Oc3cc(O)ccc32)c1 (stereo not given)	-3.8	16.3	-0.1	-0.8	9.2	-2.1	nt	nt
O=C(C[C@@H]1CC[C@H]2[C@@H](COC[C@@H](O)CN2C(=O)Nc2cccc(Cl)c2)O1)NCCCN1CCOCC1	nt	-1.5	nt	nt	nt	nt	nt	nt
CCCCn1nnnc1NCc1ccc(N2CCCC2)cc1	-0.9	nt	17.8	69.7*	1.1	-3.6	2.0	0.1
Cc1cccc(N2CC(C(=O)NCCC3=CCCCC3)CC2=O)c1C (stereo not given)	-2.4	-3.3	-1.4	4.2	1.2	3.2	nt	nt
O=C(Nc1sc2c(c1C(=O)O)CCC2)C(=O)N1CCOCC1	11.1	37.4*	4.5	60.8*	43.0	4.6	5.8	2.1
CCOC(=O)C1=C(C)NC(C)=C(C(=O)OCC)C1C(=O)OCC(=O)N1CCc2ccccc21	-2.5	nt	-1.1	-2.7	-12.1	1.9	nt	nt
O=C(N/N=C/c1cccc([N+](=O)[O-])c1)c1cccc(Br)c1	-2.6	0.8	0.2	-1.9	-6.6	3.9	nt	nt
COc1ccc(CNC(=O)[C@@H]2CC=C[C@@H]3CCN(Cc4ccc(Cl)c(Cl)c4)C(=O)[C@@H]32)cc1	1.2	nt	4.1	0.8	12.2	5.2	nt	nt
CCCCc1nc2sc3c(SCC(=O)NCc4ccco4)ncnc3c2c2c1CCC2	4.9	nt	2.6	78.2*	46.8	-110.6	6.0	4.8
COC(=O)COc1ccc2c(c1)O/C(=C\c1ccco1)C2=O	-0.9	13.3	4.8	14.7	-2.8	-19.2	nt	nt
COc1ccccc1NC(=O)NNC(=O)COc1ccc2ccccc2c1	0.3	0.3	-0.2	-2.3	1.0	1.6	nt	nt
C/C(CC(=O)Nc1ccccc1C#N)=N\NC(=O)c1ccncc1	-2.3	-12.0	-1.0	81.9*	-7.5	2.9	3.1	2.3
O=C(CC12CC3CC(CC(C3)C1)C2)N1CCN(S(=O)(=O)c2cccs2)CC1	4.2	nt	2.2	2.4	-1.0	-4.7	nt	nt
COc1cccc(NS(=O)(=O)c2ccc3c(c2)C2C=CCC2C(c2ccc(C(=O)O)cc2)N3)c1 (stereo not given)	6.4	nt	8.8	89.7*	13.6	44.0*	28.0	1.9	DNMT1 interf DR=>99
CCN(CC)CCC(=O)Nc1cccc2c1C(=O)c1ccccc1C2=O	3.3	2.3	1.2	73.1*	-4.2	-36.1	52.8*	0.8	DNMT1 interf DR=>99
CCO[C@@H]1OC(C(N)=O)=C[C@H](c2ccc(C(F)(F)F)cc2)[C@H]1CCCO	-4.1	-2.5	-1.8	70.8*	-2.7	-0.6	0.7	0.5
Clc1cccc(Cl)c1Cn1c(-c2cccnc2Cl)nc2ccccc21	0.6	-0.6	0.1	0.6	-8.5	1.1	nt	nt
Cc1cc(O)cc2c1C(=O)/C(=C/c1ccco1)O2	2.0	30.3	0.1	64.8*	-17.9	-8.4	6.2	5.8
CCCCn1c(-c2ccc(Cl)c(Cl)c2)nc2cc3[nH]c(=O)c(C(C)C)nc3cc21	2.6	-2.2	1.6	53.2*	5.4	6.8	-0.6	-2.8
Cc1cc2cc(CNC(=S)NCc3ccccc3)ccc2n1C	4.6	-11.7	19.2	77.4*	2.6	-4.1	1.8	1.8
C=CCNc1nc(NCCCN2CCCC2=O)c2sc(-c3ccccc3)cc2n1	4.3	-5.3	21.5	-7.2	nt	-22.1	nt	nt
CN(C)C(=O)c1ccc2c(c1)n(C)c(=O)n2C	0.1	nt	-0.5	-0.3	-5.7	4.5	nt	nt
O=[N+]([O-])c1cccc(-c2ccc(/C=N/NC(=S)Nc3ccccc3)o2)c1	-0.2	nt	1.6	-8.8	6.8	-9.0	nt	nt
COc1ccccc1NS(=O)(=O)c1cc2c3c(c1)CCN3C(=O)CC2	3.4	0.9	0.1	84.3*	1.8	1.6	2.3	1.9
NC(=O)CC(NC(=O)Cc1ccc(Br)cc1)c1ccc(NC2CCCCCCC2)c([N+](=O)[O-])c1 (stereo not given)	-2.3	0.0	4.1	16.4	-4.4	-2.2	nt	nt
SMILES	STEP block	Casp6 inh	LMPTP block	DNMT1 inh	Scp-1 inhibitor	SUMO1-SIM PPI	DNMT1 confirm	Beacon interf	others
Cc1cccc(CC(=O)NCCN2CCCCC2)c1	0.6	-5.5	0.6	56.6*	33.0	0.5	-1.1	1.8
CCN(CC)c1ccc2cc(C=O)c(=O)oc2c1	-45.9	nt	5.1	70.5*	18.5	-37.0	39.1*	59.1*
Cc1noc(C)c1CCC(=O)NC1CCCN(Cc2ccc(CC(C)C)cc2)C1 (stereo not given)	-2.4	-3.4	0.0	52.8*	-3.4	0.7	1.2	0.1
COCCOC(=O)c1[nH]c2c(c1C)C(=O)CC(c1ccco1)C2 (stereo not given)	0.5	49.6*	37.5	73.5*	82.7*	22.2	4.0	-1.6
Cc1ccccc1NC(=O)COC(=O)/C=C/c1cn(-c2ccccc2)nc1-c1cccnc1	4.7	nt	0.5	51.7*	3.8	1.0	0.8	-3.7
OC(c1ccccc1)C(Nc1ccccn1)c1ccccc1 (stereo not given)	-1.0	-0.9	-0.8	55.0*	1.1	-0.2	1.7	7.7
O=C(N/N=C1/C(=O)c2cccc3cccc1c23)c1ccc(Cl)cc1	98.8*	nt	94.2*	96.5*	95.3*	71.2*	0.3	-6.8
COc1ccc(-c2nc3c(C(=O)NCCN(C)C)cccc3c3ccccc23)cc1	0.6	-14.7	-0.6	58.7*	9.6	-30.5	21.6	-1.1
Cc1nc(N)nc(N)c1Oc1ccc(Cl)cc1	0.9	0.1	38.5	0.7	3.3	0.7	nt	nt
O=C(CSCc1ccc(Cl)cc1)Nc1ccc(-c2nnc(-c3ccccc3)o2)cc1	13.8	nt	16.9	72.2*	30.7	3.7	1.8	-0.5
COc1ccc(C(=O)Nc2cccc(C(=O)Nc3cc(C)ccn3)c2)cc1	-4.5	-2.2	-0.8	5.4	0.5	0.8	nt	nt
CCCOc1cc2c(C#N)c(N3CCCC3)nc(N)c2c(N)n1	19.2	38.7*	24.5	97.0*	-1.0	50.6*	3.2	-2.1
CCOC(=O)C1=C(C)N=c2sc(=Cc3ccc(OCC(=O)O)cc3)c(=O)n2C1c1ccc(Cl)cc1 (stereo not given)	10.0	21.7	75.9*	91.8*	nt	44.1*	98.8*	-4.8	DNMT1 interf DR=>99
O=C1NC(=O)C2(N1)C(=O)c1cccc3cccc2c13 (stereo not given)	-0.7	-14.4	-2.8	92.1*	nt	-16.5	49.3*	69.6*
COC(=O)c1cc(S(=O)(=O)N2CCOCC2)c(Cl)cc1N1CCOCC1	-2.3	nt	-0.1	-1.0	-6.0	1.2	nt	nt
